# Measurements gathered from unrelated publications.
# Each line is one published result; the experiments were not run side by side.
# Target: Macrophage-stimulating protein receptor (MST1R, Homo sapiens, UniProt Q04912)
SMILES,test,conditions,measurement,value
Cc1nn(C)cc1-c1nc2c(N3CCN(Cc4ccc(Cl)cc4)CC3)c(Cl)cnc2[nH]1,"binding, competition with immobilised ligand",1 µM,remaining binding,100%
CC(C)(C)c1cc(C=C(C#N)C#N)cc(Br)c1O,"enzyme activity, inhibitor",0.5 µM,remaining activity,105%
N#CC1(c2ccccn2)CCN(Cc2cc(C(=O)O)c(=O)n3ccccc23)CC1,"cell-free assay, competition with immobilised ligand",1 µM,remaining binding,100%
Cn1cc(-c2cc(F)cc(N3CCn4c(cc5c4CCCC5)C3=O)c2CO)cc(Nc2ccc(N3CCN(C4COC4)CC3)cn2)c1=O,"enzyme activity, inhibitor",0.1 µM,inhibition,8%
COc1ncccc1-c1cnn2ccc(N3CCN(C(=O)OC(C)C)CC3)nc12,"binding, competition with immobilised ligand",1 µM,remaining binding,100%
Cn1cncc1[C@@](O)(COc1ccc(C#N)cc1-c1ccc(OC(F)(F)F)cc1)c1ccc(C#N)cc1,"cell-free assay, competition with immobilised ligand",1 µM,remaining binding,100%
C#Cc1n[nH]c2c(-c3cn([C@@H](C)c4ccccn4)c(=O)[nH]c3=O)cc(F)cc12,"enzyme activity, inhibitor",0.1 µM,inhibition,47.6%
Cn1cc(-c2cccc(N3CCc4c(sc5c4CC(C)(C)C5)C3=O)c2CO)cc(Nc2ccncn2)c1=O,"enzyme activity, inhibitor",1 µM,inhibition,11%
COc1cc(Nc2ncc(F)c(Nc3ccc4c(n3)NC(=O)C(C)(C)O4)n2)cc(OC)c1OC,"binding, competition with immobilised ligand",10 µM,inhibition,100%
C#Cc1n[nH]c2c(-c3cn([C@@H](C)c4ccccc4)c(=O)[nH]c3=O)cc(F)cc12,"enzyme activity, inhibitor",0.1 µM,inhibition,38.6%
O=c1[nH]c2ccccc2n1C1CCN(Cc2ccc(-c3[nH]c4cc5ncnc5cc4nc3-c3ccccc3)cc2)CC1,cell-free assay,0.5 µM,remaining signal,111%
